This note sets out measurements from ChEMBL document CHEMBL1144159, “Impacts of baicalein analogs with modification of the 6th position of A ring on the activity toward NF-kappaB-, AP-1-, or CREB-mediated transcription” (Bioorg Med Chem Lett, 2008).

Bounds are passed on as bounds.

For assay [1], the system named is KB. The assay can be described thus: Cytotoxicity against multi-drug resistant human KB cells overexpressing mdr1 after 3 days. It is filed as functional, cell-based. The note with it: 72 h. The essentials:
(§1)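 KB cells and their multidrug-resistant KB/MDR subline overexpressing mdr1, incubated with compound for 3 days (doubling time about 20–24 h). Growth inhibition is given as IC50, the concentration inhibiting 50% of cell growth. Values are the mean of three independent experiments.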

A short description of assay [2]: Effect on transcriptional activity of NF-kappaB transfected in human Hep G2 cells after 1 hr by luciferase reporter gene assay. Type of assay: cell-based. The note with it: HepG2, 1 h. The essentials:
(§2)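 HepG2 lines stably carrying luciferase reporters (NF-κB-luc, AP-1-luc, CRE-luc) were pretreated with a range of compound concentrations for 1 h, then incubated 4 h with or without stimulus: TNFα for NF-κB, TPA for AP-1, forskolin for CREB. Luciferase activity is expressed as % of the drug-free control, with or without stimulus. Amax is the maximal fold activity versus control; AC50 is the concentration giving 50% of maximal activity. Mean ± SD of ≥3 independent experiments.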
On the technique in general: In a reporter assay the amount or activity of a reporter protein is the signal.

Assay [3] relates to HepG2. The assay can be described thus: Effect on transcriptional activity of NF-kappaB transfected in human Hep G2 cells after 1 hr by luciferase reporter gene assay relative to control. Type of assay: cell-based. The method in brief: as §2
The subject of assay [4] is HepG2. Nature of the assay: Effect on transcriptional activity of NF-kappaB transfected in TNF-alpha-stimulated human Hep G2 cells after 4 hrs by luciferase reporter gene assay relative to control. Type of assay: cell-based. The essentials: as §2
Assay [5] has as its target Transcription factor Jun (Homo sapiens) (UniProt P05412). Nature of the assay: Effect on transcriptional activity of AP1 transfected in human Hep G2 cells after 1 hr by luciferase reporter gene assay relative to control. It is filed as cell-based. The note with it: HepG2. The essentials: as §2
Assay [6] shares this target. Nature of the assay: Effect on transcriptional activity of AP1 transfected in TPA-stimulated human Hep G2 cells after 4 hrs by luciferase reporter gene assay relative to control. Type of assay: cell-based. Particulars: HepG2. The essentials: as §2
In assay [7] the target is Cyclic AMP-responsive element-binding protein 1 (Homo sapiens) (UniProt P16220). Nature of the assay: Effect on transcriptional activity of CREB transfected in human Hep G2 cells after 1 hr by luciferase reporter gene assay relative to control. Particulars: HepG2. It is filed as cell-based. The method in brief:
as §2

The target is the same in assay [8]. Nature of the assay: Effect on transcriptional activity of CREB transfected in forskolin-stimulated human Hep G2 cells after 4 hrs by luciferase reporter gene assay relative to control. It is filed as cell-based. The note with it: HepG2. The method in brief:
as §2

A short description of assay [9]: Effect on transcriptional activity of NF-kappaB transfected in TNF-alpha-stimulated human Hep G2 cells after 4 hrs by luciferase reporter gene assay. Particulars: HepG2, 4 h. Type of assay: cell-based. The essentials: as §2
Assay [10] deals with KB. Nature of the assay: Cytotoxicity against human KB cells after 3 days. It is filed as functional, cell-based. Particulars: 72 h. The method in brief:
as §1

Chain of Transcription factor Jun (Homo sapiens) (P05412 whole entry): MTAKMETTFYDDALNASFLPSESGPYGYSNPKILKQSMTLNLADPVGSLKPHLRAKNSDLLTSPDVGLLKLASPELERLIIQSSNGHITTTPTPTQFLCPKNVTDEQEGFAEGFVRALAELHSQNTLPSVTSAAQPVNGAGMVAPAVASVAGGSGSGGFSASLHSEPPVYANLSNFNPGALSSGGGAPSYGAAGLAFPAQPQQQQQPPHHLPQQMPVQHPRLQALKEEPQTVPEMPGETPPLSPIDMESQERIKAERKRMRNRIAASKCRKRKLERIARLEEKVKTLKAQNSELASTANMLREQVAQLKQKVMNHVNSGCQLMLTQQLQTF
Chain of Cyclic AMP-responsive element-binding protein 1 (Homo sapiens) (P16220 whole entry): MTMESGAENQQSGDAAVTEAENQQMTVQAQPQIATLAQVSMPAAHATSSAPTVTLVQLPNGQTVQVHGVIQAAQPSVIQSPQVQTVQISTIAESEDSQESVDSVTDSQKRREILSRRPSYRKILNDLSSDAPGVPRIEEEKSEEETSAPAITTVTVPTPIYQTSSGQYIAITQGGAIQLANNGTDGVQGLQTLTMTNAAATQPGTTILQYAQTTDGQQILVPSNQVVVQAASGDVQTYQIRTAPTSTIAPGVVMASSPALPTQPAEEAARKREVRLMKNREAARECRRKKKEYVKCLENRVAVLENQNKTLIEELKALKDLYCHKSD

What is called IC50 is the concentration that gives 50% inhibition. A high value points to weaker potency in that assay. The AC50 is the concentration giving half of the maximal activity seen. High values mean activity only at high concentration, low ones activity at low concentration. As for `O=c1cc(-c2ccccc2)oc2cc(O)c(OCc3ccccc3)c(O)c12`, 3.2 µM corresponded to half-maximal inhibition with KB [1] (IC50). This compound also came in with an AC50 in assay [2] of 500 nM. Also, the fold change (FC) in the assay on HepG2 [3] was 2.08; in the assay with HepG2 [4], 1.47; in assay [5], 1.36; in assay [6], 0.85; in assay [7] it was 1.31; in assay [8] it was 7.69.

Regarding `CCCOc1c(O)cc2oc(-c3ccccc3)cc(=O)c2c1O`, the 50% inhibitory concentration (IC50) with KB [1] was greater than 100 µM. Besides, the fold change (FC) with HepG2 [3] amounted to 1.81; in the assay with HepG2 [4] it was 1.36; in assay [5], 1.43; in assay [6] it was 1.05; in assay [7] it was 1.59; in assay [8], 7.35.

Consider `O=c1cc(-c2ccccc2)oc2cc(O)c(O)c(O)c12` [BAICALEIN], for which the IC50 in the assay on KB [1] amounted to 87.1 µM. For the same compound, the AC50 in assay [2] turned out to be 8300 nM; in assay [9], 8.6 µM. For the same compound, the fold change (FC) was determined as 4.92 in the assay with HepG2 [3]; 3.35 with HepG2 [4]; 1.44 in [5]; 1.26 in [6]; 1.35 in assay [7]; 2.2 in [8].

As for `CC(=O)Oc1c(O)cc2oc(-c3ccccc3)cc(=O)c2c1O`, the IC50 with KB [1] turned out to be 61.6 µM. The AC50 in assay [2] came out at 2200 nM; in assay [9], 2.2 µM. The fold change (FC) came out at 6.62 with HepG2 [3]; 3.47 in the assay with HepG2 [4]; 1.44 in assay [5]; 1.18 in [6]; 2.04 in assay [7]; 5.21 in assay [8].

In the assay on KB [1], `CCOc1c(O)cc2oc(-c3ccccc3)cc(=O)c2c1O` displayed an IC50 of 17.5 µM. In addition, in assay [2], the AC50 turned out to be 700 nM. For the same compound, the fold change (FC) in the assay on HepG2 [3] is 2.92; in the assay on HepG2 [4], 1.27; in assay [5] it was 1.35; in assay [6] it was 1.21; in assay [7], 1.81; in assay [8], 14.5.

With `COc1c(O)cc2oc(-c3ccccc3)cc(=O)c2c1O` [OROXYLIN A], the IC50 amounted to 31.1 µM in the assay with KB [10] and 16.1 µM in the assay with KB [1]. Moreover, the AC50 was found to be 4800 nM in [2] and 5 µM in assay [9]. In addition, the fold change (FC) in the assay with HepG2 [3] was 4.12; in the assay on HepG2 [4] it was 2.5; in assay [5], 1.41; in assay [6], 1.27; in assay [7], 1.28; in [8] it was 2.61.
